Sampled rows, rich in hits. Any-hit rate of the full collection: about 3.6%.
pPAFAH FP inh = pPAFAH enzyme inhibitors, primary screen, biochemical, fluorescence polarization, human; Platelet-activating factor acetylhydrolase (Homo sapiens), Q13093; recombinant pPAFAH, FP-rhodamine probe fluorescence polarization; inhibition, % at 3.39 µM; actives 1.5% (n = 330,000); AID 463082, 2010;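 active = inhibition above the mean inhibition across the screen plus 3 SD, cut at about 25% in these data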;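 note: inhibitors block binding of the rhodamine activity-based probe so polarization drops; 0% = enzyme with DMSO and 100% = wells lacking pPAFAH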
Target sequence (Q13093 whole entry, looked up): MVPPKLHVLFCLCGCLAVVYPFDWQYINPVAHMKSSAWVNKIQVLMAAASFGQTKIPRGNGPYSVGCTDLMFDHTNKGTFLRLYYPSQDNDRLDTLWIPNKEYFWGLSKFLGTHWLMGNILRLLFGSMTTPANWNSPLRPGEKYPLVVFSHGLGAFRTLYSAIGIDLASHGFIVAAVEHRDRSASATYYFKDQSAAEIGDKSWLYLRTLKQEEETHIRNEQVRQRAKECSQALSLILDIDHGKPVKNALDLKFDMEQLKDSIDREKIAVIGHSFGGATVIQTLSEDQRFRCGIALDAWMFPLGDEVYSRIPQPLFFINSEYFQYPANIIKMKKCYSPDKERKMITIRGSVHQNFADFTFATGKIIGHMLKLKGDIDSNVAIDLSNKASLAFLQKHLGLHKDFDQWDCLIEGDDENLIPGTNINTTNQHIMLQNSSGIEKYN
IMP-1 inhibitor = IMP-1 metallo-beta-lactamase inhibitors, primary screen, biochemical, epi-absorbance readout, Pseudomonas aeruginosa enzyme; metallo-beta-lactamase IMP-1 (Pseudomonas aeruginosa); purified IMP-1, nitrocefin hydrolysis, epi-absorbance fluorescence; inhibition, % at 5.6 µM; actives 0.45% (n = 290,000); AID 1556, 2009;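 active = inhibition above the mean plus 3 SD of all compounds in the same screening run, cut at about 4.5% in these data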;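 note: 0% = IMP-1 with DMSO and 100% = DMSO wells lacking enzyme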
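Material – recombinant IMP-1 enzyme, purified · Amount – IMP-1 0.2 nM before substrate addition · Medium – HEPES buffer pH 7.1 with ZnSO4 and Brij 35 · Timing – 25 °C, 15 min preincubation, 25 min reaction · Measured by – plate fluorescence quenching by hydrolysis product, ex 480/em 530 nm · Read-out – percent enzyme inhibition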
PAFAH1B3 inh = PAFAH1B3 enzyme inhibitors, primary screen, biochemical, fluorescence polarization, human. recombinant PAFAH1B3, FP-rhodamine probe. actives 0.28% (n = 340,000). inhibition, % at 3.39 µM. AID 492972, 2010;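 active = inhibition above the screen-wide average of all tested compounds plus 3 SD, cut at about 25% in these data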;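 note: 0% = enzyme with DMSO only and 100% = wells lacking PAFAH1B3 protein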
Target sequence (Q15102 whole entry, looked up): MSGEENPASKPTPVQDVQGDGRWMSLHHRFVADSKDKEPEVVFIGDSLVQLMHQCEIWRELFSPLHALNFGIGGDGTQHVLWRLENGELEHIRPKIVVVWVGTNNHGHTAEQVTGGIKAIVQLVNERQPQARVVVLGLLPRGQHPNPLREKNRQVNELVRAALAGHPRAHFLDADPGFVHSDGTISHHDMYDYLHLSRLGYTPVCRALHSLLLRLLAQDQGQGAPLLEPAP
PAFAH2 inh = PAFAH2 enzyme inhibitors, primary screen, biochemical, fluorescence polarization, human; Platelet-activating factor acetylhydrolase 2, cytoplasmic (Homo sapiens), Q99487; recombinant PAFAH2, FP-rhodamine activity probe; inhibition, % at 3.39 µM; actives 0.99% (n = 340,000);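 active = inhibition above the mean over all tested compounds plus 3 SD, cut at about 30% in these data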;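 note: inhibitors block probe labeling of enzyme so polarization drops; 0% = enzyme with DMSO and 100% = wells lacking PAFAH2 protein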
VIM-2 inh = VIM-2 metallo-beta-lactamase inhibitors, primary screen, biochemical, epi-absorbance readout, Pseudomonas aeruginosa enzyme; purified VIM-2, nitrocefin hydrolysis, epi-absorbance fluorescence; inhibition, % at 5.6 µM; actives 0.89% (n = 290,000); AID 1527, 2009;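 active = inhibition above the mean of all tested compounds plus 3 SD, cutoff set per screening run, cut at about 7.5% in these data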;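 note: red hydrolysis product quenches plate fluorescence so inhibitors raise well fluorescence; 0% = enzyme with DMSO and 100% = DMSO without enzyme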
PAFAH1B2 inh = PAFAH1B2 enzyme inhibitors, primary screen, biochemical, fluorescence polarization, human | Platelet-activating factor acetylhydrolase IB subunit alpha2 (Homo sapiens), P68402 | recombinant PAFAH1B2, FP-rhodamine activity probe | inhibition, % at 3.39 µM | actives 1.2% (n = 340,000) | AID 492953, 2010;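 active = inhibition above the mean of all tested compounds plus 3 SD, cut at about 24% in these data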;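 note: 0% = enzyme with DMSO and 100% = wells lacking PAFAH1B2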
PAFAH1B3 conf FP = PAFAH1B3 enzyme inhibitors, confirmation, biochemical, fluorescence polarization, human; shares compounds with PAFAH1B3 inh; actives 30% (n = 390); recombinant PAFAH1B3, FP-Rh activity-based probe; AID 493032, 2011; inhibition, % at 3.39 µM;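 active = average inhibition over triplicate runs above the hit cutoff set in the earlier primary screen, cut at about 25% in these data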;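 note: 0% = enzyme with DMSO and 100% = wells lacking PAFAH1B3 protein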
* marks the source's active call; other numbers are inactive results; nt = not tested or not shown; ! = not active in a repeat.

SMILES | pPAFAH FP inh | IMP-1 inhibitor | PAFAH1B3 inh | PAFAH2 inh | VIM-2 inh | PAFAH1B2 inh | PAFAH1B3 conf FP
CCc1ccc(NC(=O)NNC(=O)c2ccc3ccccc3c2O)cc1 | nt | -2 | 36* | -6 | -7 | 12 | 74*
CS(=O)(=O)N1CCc2cc(-c3csc(NC(=O)Cc4cccs4)n3)ccc21 | 16 | 0 | 36* | -6 | -1 | 3 | 5
CN(CC(=O)Nc1cccc(F)c1)C(=O)c1ccccc1-n1cnnn1 | nt | nt | 14 | -14 | nt | 3 | nt
Cc1ccc(C(=O)O)cc1N1C(=O)c2cccc3cc(Br)cc(c23)C1=O | 5 | -1 | 57* | 2 | -1 | 3 | 57*
Cc1nn(-c2ccc(F)cc2)c2nc(N)c(C#N)c(-c3ccc(O)c(O)c3)c12 | nt | -2 | 36* | 5 | 6 | 14 | -3
COC(=O)c1sccc1NC(=O)c1ccc(OC)cc1 | -2 | 0 | 4 | 5 | -1 | 2 | nt
CC(C)c1ccc(C(C)NC(=O)C2CCCC2)cc1 (configuration not stated) | 3 | -2 | 12 | 4 | -3 | 4 | nt
O=C(NC1=C(Nc2ccc(F)cc2)C(=O)c2ccccc2C1=O)c1ccc(Cl)cc1 | 5 | -1 | 26* | 5 | 0 | 13 | 9
C/C(=N/Nc1ccc([N+](=O)[O-])cc1)c1c[nH]c2ccccc12 | nt | -1 | 36* | 3 | -1 | 10 | 16
[O-][n+]1onc2c1CCc1nnc(-c3ccccc3)cc1-2 | 2 | -1 | 78* | 1 | 0 | 4 | 84*
COc1cc2sc3cc(NCCCN4CCOCC4)ccc3c(=O)c2cc1OC | 8 | nt | 28* | 11 | nt | 5 | 11
COc1cc(-c2nc3c4ccccc4nc(=S)n3[nH]2)cc(OC)c1OC | 6 | 0 | 30* | -2 | -2 | 5 | 25
Cn1c2c(c3ccccc31)CCSC2=O | -1 | -1 | 26* | -6 | 0 | 3 | 24
CCN(C(=O)Cn1c(Cl)nc2c1c(=O)n(C)c(=O)n2C)C1CCCCC1 | 2 | nt | 7 | 1 | nt | 2 | nt
Nc1nonc1C(=O)NCCNC(=O)c1ccc(Cl)cc1 | 3 | -3 | 6 | 6 | 0 | 7 | nt
COc1cccc2c1C(=N)c1c(O)c3c(c(O)c1C2=O)CC(O)(C(C)=O)CC3OC1CC(N)C(O)C(C)O1 (configuration not stated) | nt | nt | 8 | 11 | nt | 11 | nt
O=C1NC(=O)c2cc(Br)cc3cccc1c23 | 3 | -2 | 46* | -1 | 1 | 6 | 53*
NC[C@H](Cc1ccccc1)NCCCCC1CCCCC1 | 4 | nt | 0 | 3 | nt | 7 | nt
CS(=O)(=O)c1ccc(C(=O)N2CCN(C(=O)c3ccco3)CC2)cc1 | nt | nt | -1 | 0 | nt | -1 | nt
CCC1Nc2ncnc(N3CCCCC3)c2N(Cc2ccc(OC)cc2)C1=O (configuration not stated) | 3 | nt | 4 | 5 | nt | 8 | nt
O=c1oc(/C=C/c2ccc([N+](=O)[O-])s2)nc2ccccc12 | 6 | -2 | -2 | 19 | -1 | 7 | nt
COc1ccc(NC(=O)NCc2ccncc2)c(OC)c1 | 1 | -3 | 3 | -3 | 0 | 8 | nt
C=CCn1c(NC(=O)c2ccccc2Cl)c(C#N)c2nc3ccccc3nc21 | 8 | -5 | 60* | 6 | 0 | 17 | 8
O=C(CSc1nccc(=O)[nH]1)N1CCc2ccccc2C1 | 7 | -3 | 28* | 2 | -2 | 4 | 5
COc1cc2c(C#N)c(N3CCCC3)nc(N)c2c(N)n1 | 8 | -3 | 43*! | 12 | 1 | 10 | 11
SMILES | pPAFAH FP inh | IMP-1 inhibitor | PAFAH1B3 inh | PAFAH2 inh | VIM-2 inh | PAFAH1B2 inh | PAFAH1B3 conf FP
C[C@@H]1O[C@@H](Oc2c(-c3ccc(O)c(O)c3)oc3cc(O)cc(O)c3c2=O)[C@H](O)[C@H](O)[C@H]1O | 3 | nt | 27*! | -11 | nt | -4 | 17
CCOc1ccc(NC(=O)CN(C)C(=O)C2CC(=O)N(c3cccc(SC)c3)C2)cc1OCC (configuration not stated) | nt | nt | 2 | 8 | nt | 5 | nt
Nc1c(O)cccc1C(=O)O | 12 | nt | 30* | 3 | nt | 4 | 10
CC(C)c1ccc(NC(=O)Cn2nnc(C(=O)NCc3ccco3)c2N)cc1 | 4 | 0 | 3 | -3 | 0 | 1 | nt
CCCCCCC1(C)NC(=O)N(C(C)C(=O)Nc2ccc(N3CCOCC3)cc2)C1=O (configuration not stated) | -1 | nt | 7 | -6 | nt | -4 | nt
Cc1ncc(CO)c2c1Oc1nc(-c3ccccc3F)nc(SCC(=O)N(C)c3ccccc3)c1C2 | -9 | 2 | 6 | 2 | 4 | 8 | nt
CCOc1ccc(NS(=O)(=O)c2ccc(N)cc2)cc1 | 18 | -5 | 12 | 17 | -1 | 7 | nt
O=C(O)c1ccc(NC2=C(N3CCOCC3)C(=O)c3ccccc3C2=O)cc1 | -7 | -1 | 27* | 11 | 2 | 8 | 13
O=C(c1ccc2c(c1)OCCO2)N1CCN(c2ncc(C(F)(F)F)cc2Cl)CC1 | -1 | nt | 0 | 1 | nt | -5 | nt
CCN1CCN(c2nc3c(C)cccn3c(=O)c2/C=C(\C#N)C(=O)NCCOC)CC1 | -1 | 1 | -2 | 4 | 4 | 5 | nt
Cc1nc(S/C(=C/c2ccc(-c3ccc(Cl)cc3)o2)C(=O)O)n[nH]1 | 11 | -6 | 5 | 19 | -5 | 9 | nt
O=c1oc2cc(O)ccc2cc1-c1nc2c(s1)CCc1ccccc1-2 | 18 | 0 | 33* | 11 | -1 | 14 | 17
NS(=O)(=O)c1ccc(CCNS(=O)(=O)c2ccc3c(c2)NC(=O)CO3)cc1 | 4 | -2 | 9 | -3 | -4 | 3 | nt
COC(=O)N/N=C1/C/C(=N\NC(=O)OC)c2ccccc21 | 4 | 0 | 38* | 18 | 0 | 3 | 16
CSc1ccc(/C=N/Nc2cccc(C(=O)O)c2)cc1 | nt | -2 | 33* | 20 | -1 | 22 | 26*
CNc1ccccc1C(=O)OCC(=O)Nc1ccc2c(c1)OCO2 | 10 | nt | 2 | 30 | nt | -2 | nt
O=C(COC(=O)c1ccc([N+](=O)[O-])s1)c1ccc[nH]1 | 17 | nt | 33* | 15 | nt | 7 | 26*
S=C(Nc1ccc2nsnc2c1)N1CCCCCC1 | 2 | -3 | 32* | 15 | -2 | 9 | 10
O=C(CSc1nnc2ccc(-c3ccccn3)nn12)N1CCCC1 | nt | nt | 6 | -3 | nt | 1 | nt
